The structures appear in SMILES notation.

The target of data set [1] is T1, N-formyl peptide receptor 3 (Homo sapiens, UniProt P25089).
T1 sequence (P25089 whole entry): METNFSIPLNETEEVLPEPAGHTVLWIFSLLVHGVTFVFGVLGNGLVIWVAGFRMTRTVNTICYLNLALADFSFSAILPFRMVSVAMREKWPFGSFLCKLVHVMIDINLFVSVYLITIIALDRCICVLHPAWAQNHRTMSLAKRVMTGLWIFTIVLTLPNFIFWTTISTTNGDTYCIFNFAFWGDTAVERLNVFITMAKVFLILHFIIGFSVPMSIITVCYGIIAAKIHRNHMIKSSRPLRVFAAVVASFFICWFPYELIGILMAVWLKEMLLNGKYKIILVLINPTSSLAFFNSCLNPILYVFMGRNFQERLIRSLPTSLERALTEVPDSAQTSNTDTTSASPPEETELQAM
Kind of data set: Agonist activity at FPR3 (unknown origin) transfected in human HL60 cells assessed as induction of Ca2+ mobilization. Type of data set: cell-based, HL-60. On the technique in general: A change in cytosolic calcium serves as a functional read-out for many receptors and channels.

Data set [2] addresses T2, fMet-Leu-Phe receptor (Homo sapiens) (UniProt P21462).
T2 sequence (whole entry): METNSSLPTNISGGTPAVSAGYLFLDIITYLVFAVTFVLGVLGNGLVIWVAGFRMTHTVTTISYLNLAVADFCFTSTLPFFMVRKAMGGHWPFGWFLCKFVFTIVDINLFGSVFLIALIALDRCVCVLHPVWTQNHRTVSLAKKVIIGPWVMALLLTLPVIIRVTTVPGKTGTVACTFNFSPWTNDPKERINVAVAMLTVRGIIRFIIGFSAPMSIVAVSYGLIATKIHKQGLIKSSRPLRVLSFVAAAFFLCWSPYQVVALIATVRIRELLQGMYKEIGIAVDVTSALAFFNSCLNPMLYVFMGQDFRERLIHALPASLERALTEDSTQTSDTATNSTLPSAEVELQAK
The experiment in a line: Agonist activity at FPR1 (unknown origin) transfected in human HL60 cells assessed as induction of Ca2+ mobilization relative to fMLF. Type of data set: functional, cell-based. Conditions: HL-60. The procedure, abridged:
(§1)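 Same Fluo-4 Ca2+ flux in transfected HL-60 cells. The peak fluorescence change over baseline was normalized to 5 nM fMLF for FPR1 cells and to 5 nM WKYMVm for FPR2 and FPR3 cells, each taken as 100%. Efficacy was read from 5–6 point dose-response curves.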

The target in data set [3] is T3, N-formyl peptide receptor 2 (Homo sapiens, UniProt P25090).
T3 sequence (P25090 whole entry): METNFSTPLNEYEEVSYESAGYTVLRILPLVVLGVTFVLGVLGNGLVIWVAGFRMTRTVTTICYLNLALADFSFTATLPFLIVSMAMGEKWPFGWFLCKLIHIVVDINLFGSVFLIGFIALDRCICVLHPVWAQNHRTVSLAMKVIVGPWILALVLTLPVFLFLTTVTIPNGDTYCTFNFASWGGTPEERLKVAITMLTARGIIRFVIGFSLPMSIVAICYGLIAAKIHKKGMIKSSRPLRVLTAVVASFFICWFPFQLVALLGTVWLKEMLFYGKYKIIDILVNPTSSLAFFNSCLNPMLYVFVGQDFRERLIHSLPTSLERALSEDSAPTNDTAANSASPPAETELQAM
The experiment in a line: Agonist activity at FPR2 (unknown origin) transfected in human HL60 cells assessed as induction of Ca2+ mobilization. Type of data set: functional, cell-based, HL-60.

Data set [4] deals with HL-60. The experiment in a line: Effect on Ca2+ mobilization in human wild type HL60 cells. The class given is functional, cell-based. The procedure, abridged: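 Wild-type, non-transfected HL-60 cells, grown without G418, were run in the same Fluo-4 Ca2+ flux assay. Fluorescence was monitored every 5 s for 240 s at room temperature.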
Data set [5] addresses T4, fMet-Leu-Phe receptor 1/2 (Homo sapiens, UniProt P21462+P25090).
T4 sequence (P21462 whole entry): T2 sequence (whole entry)
T4 sequence (P25090 whole entry): T3 sequence (P25090 whole entry)
Kind of data set: Agonist activity at FPR1/FPR2 in human neutrophils assessed as induction of Ca2+ mobilization. The class given is functional.

In data set [6] the test system is HL-60. The experiment in a line: Cytotoxicity against human wild type HL60 cells at 5 to 20 uM after 60 mins by CellTitre-Glo luminescent assay. Conditions: hl-60, 1 h. Type of data set: cell-based. The procedure, abridged:
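Wild-type HL-60 cells at 3×10^4 cells/well were exposed to 5, 10 or 20 µM compound for 60 min at 37 °C in 5% CO2. Samples were equilibrated to room temperature for 30 min before the CellTiter-Glo luminescence read. Triplicate samples; the experiment was representative of two.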

Data set [7] concerns the target T5, N-formyl peptide receptor 2 (Homo sapiens) (UniProt P25090).
T5 sequence (whole entry): T3 sequence (P25090 whole entry)
The experiment in a line: Agonist activity at FPR2 (unknown origin) transfected in human HL60 cells assessed as induction of Ca2+ mobilization relative to WKYMVm. The class given is functional, cell-based. Conditions: HL-60. The procedure, abridged:
as §1

The target of data set [8] is T6, fMet-Leu-Phe receptor (Homo sapiens, UniProt P21462).
T6 sequence (P21462 whole entry): T2 sequence (whole entry)
Kind of data set: Agonist activity at FPR1 (unknown origin) transfected in human HL60 cells assessed as induction of Ca2+ mobilization. Type of data set: functional, cell-based, HL-60.

Data set [9] addresses fMet-Leu-Phe receptor 1/2 (Homo sapiens) (UniProt P21462+P25090). Kind of data set: Agonist activity at FPR1/FPR2 in human neutrophils assessed as induction of Ca2+ mobilization relative to fMLF. The class given is functional. The procedure, abridged: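 Neutrophils from healthy donors were isolated by dextran sedimentation, Histopaque 1077 gradient and hypotonic red cell lysis. […] Peak response was normalized to 5 nM fMLF as 100%. EC50 comes from 5–6 point curves, mean of three experiments with different donors.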

Data set [10] has as its system Neutrophil. The experiment in a line: Induction of chemotaxis in human neutrophils assessed as cell migration after 60 mins by CellTitre-Glo luminescent assay. The class given is functional, cell-based. Conditions: 1 h. The procedure, abridged: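 Migration ran 60 min at 37 °C in 5% CO2. Migrated cells were counted by ATP luminescence against a neutrophil standard curve and expressed as % of spontaneous migration. EC50 comes from nonlinear regression of dose-response curves.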

A word on the EC50: it is the concentration that produces a half-maximal response. Turning to `COc1ccc(Nc2c(C(C)=O)c(C)nn(CC(=O)Nc3ccc(Br)cc3)c2=O)cc1`, the EC50 was greater than 50 µM in data set [1]; 1.7 µM in data set [3]; greater than 50 µM in [4]; 3.9 µM in [5]; 13.5 µM in [8]; 2.7 µM in data set [10]. The figures for the Efficacy in data set [2], in data set [7] and in data set [9] were 75%, 90% and 110%, respectively. In addition, the Activity result in data set [6] is reported as “Non-toxic”.
Take `Cc1cc(Cc2ccccc2)c(=O)n(CC(=O)Nc2ccc3c(c2)OCO3)n1`: the EC50 in data set [1] was greater than 50 µM; in [3] it was greater than 50 µM; in [4], greater than 50 µM; in data set [5], 6.1 µM; in data set [8], 6.9 µM; in [10] it was 4.2 µM. In addition, the Efficacy is 55% in [2] and 75% in [9]. Moreover, in [6], the Activity entry is “Non-toxic”.
